Data taken from ChEMBL document CHEMBL4017489, “Design, Synthesis, and Evaluation of New Selective NM23-H2 Binders as c-MYC Transcription Inhibitors via Disruption of the NM23-H2/G-Quadruplex Interaction” (J Med Chem, 2017).
The source made the active and inactive calls. The rule behind the calls is not given here.

What was measured:
[1] = molecular target: T1, Nucleoside diphosphate kinase B (Homo sapiens, UniProt P22392); assay: Binding affinity to NM23-H2 in human SiHa cells assessed as decrease in NM23-H2 to c-myc G-quadruplex DNA interaction after 9 hrs by Chromatin immunoprecipitation assay; assay type: cell-based
How it was run: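 SiHa cells treated 9 h; chromatin immunoprecipitated overnight at 4 °C with anti-NM23-H2 (3 μg), rabbit IgG control; c-MYC promoter fragment PCR-amplified, gel bands normalized to input, untreated set 100%; three repeats.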

[2] = Binding affinity to 5'-FAM/3'-TAMRA labeled Pu22 c-myc G-quadruplex DNA (unknown origin) assessed as increase in melting temperature at 1 uM by FRET assay
[3] = Binding affinity to biotin-labeled Pu22 c-myc G-quadruplex DNA (unknown origin) at 40 uM after 30 mins by SPR analysis
SiHa [4] = assay: Effect on NM23-H2 mRNA level in human SiHa cells up to 2 uM after 9 hrs by RT-PCR analysis; assay type: functional, cell-based
How it was run: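 SiHa cells treated with 0, 0.5, 1.0 or 2.0 μM for 9 h. TRIzol RNA (1.5 μg) reverse-transcribed with M-MLV and oligo(dT) for 1 h at 42 °C. Semiquantitative PCR run for 30 cycles (58 °C annealing) and products resolved on 1.5% agarose. Band intensity normalized to β-actin, with untreated sample set at 100%; three repeats.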

[5] = molecular target: T1, Nucleoside diphosphate kinase B; assay: Binding affinity to NM23-H2 in human SiHa cells assessed as disruption of protein interaction with c-myc G-quadruplex DNA by measuring decrease in c-MYC protein expresson at 1 to 2 uM after 48 hrs by Western blot analysis; assay type: cell-based
How it was run: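 SiHa cells treated 48 h; lysates (30 μg) on 10% SDS-PAGE, nitrocellulose, anti-c-MYC overnight at 4 °C, HRP secondary, chemiluminescence; β-actin internal control; three repeats.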

[6] = Cell cycle arrest in mouse primary mesangial cells at 2 uM after 9 to 48 hrs by propidium iodide staining based flow cytometry method
SiHa [7] = assay: Induction of apoptosis in human SiHa cells assessed as increase in cleaved PARP level after 48 hrs by Western blot analysis; assay type: functional, cell-based
How it was run: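 SiHa cells treated with 0, 0.5, 1.0 or 2.0 μM for 48 h and lysed for total protein. Caspase-3, cleaved caspase-3, PARP and cleaved PARP detected by Western blot (30 μg protein, 10% SDS-PAGE, HRP chemiluminescence). Bands quantified by densitometry; at least three experiments.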

SiHa [8] = assay: Down regulation of cyclin D1 expression in human SiHa cells at 0.5 to 2 uM after 24 to 48 hrs by Western blot analysis; assay type: functional, cell-based
How it was run: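 SiHa cells (2.0 × 10^5) treated with compound at various concentrations for 24 or 48 h, then lysed at 4 °C. Protein measured by BCA; 30 μg run on 10% SDS-PAGE and transferred to nitrocellulose. Membranes blocked in 5% milk, probed with primary antibodies overnight at 4 °C, then HRP secondary for 2 h, and detected by chemiluminescence. Bands quantified by densitometry; at least three experiments.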

SiHa [9] = assay: Cell cycle arrest in human SiHa cells assessed as accumulation at S phase at 2 uM after 9 hrs by propidium iodide staining based flow cytometry (reference value: 13 %); assay type: functional
How it was run: (§1)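 SiHa cells (2.0 × 10^5 per well) plated 24 h, then exposed to 2 μM compound or left untreated for 3, 6, 9, 12, 24, 36 or 48 h. Cells washed in PBS, fixed overnight in ice-cold 70% ethanol, treated with 20 μg/mL RNase A for 30 min at 37 °C, stained with PI, and read by flow cytometry at 488 nm. Phase percentages compared with untreated control; at least three experiments.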

SiHa [10] = assay: Cell cycle arrest in human SiHa cells assessed as accumulation at G2/M phase at 2 uM after 9 hrs by propidium iodide staining based flow cytometry (reference value: 39 %); assay type: functional; how it was run: as §1
SiHa [11] = assay: Cell cycle arrest in human SiHa cells assessed as accumulation at G2/M phase at 2 uM after 12 hrs by propidium iodide staining based flow cytometry (reference value: 39 %); assay type: functional
How it was run: (§2)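 SiHa cells plated 24 h, treated at 2 μM for 3–48 h; fixed in ice-cold 70% ethanol overnight, RNase A 20 μg/mL 37 °C 30 min, PI-stained, flow cytometry at 488 nm; phase percentages quantified; at least three experiments.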

SiHa [12] = assay: Cell cycle arrest in human SiHa cells assessed as accumulation at G0/G1 phase at 2 uM after 24 hrs by propidium iodide staining based flow cytometry (reference value: 48 %); assay type: functional; how it was run: as §2
SiHa [13] = assay: Cell cycle arrest in human SiHa cells assessed as accumulation at S phase at 2 uM after 24 hrs by propidium iodide staining based flow cytometry (reference value: 13 %); assay type: functional; how it was run: as §1
SiHa [14] = assay: Cell cycle arrest in human SiHa cells assessed as accumulation at G0/G1 phase at 2 uM after 36 hrs by propidium iodide staining based flow cytometry (reference value: 48 %); assay type: functional; how it was run: as §2
SiHa [15] = assay: Cell cycle arrest in human SiHa cells assessed as accumulation at S phase at 2 uM after 48 hrs by propidium iodide staining based flow cytometry (reference value: 13 %); assay type: functional; how it was run: as §1
SiHa [16] = assay: Cell cycle arrest in human SiHa cells assessed as accumulation at sub-G1 phase at 2 uM after 12 hrs by propidium iodide staining based flow cytometry relative to control; assay type: functional; how it was run: as §1
SiHa [17] = assay: Cell cycle arrest in human SiHa cells assessed as accumulation at sub-G1 phase at 2 uM after 24 hrs by propidium iodide staining based flow cytometry relative to control; assay type: functional; how it was run: as §1
SiHa [18] = assay: Antiproliferative activity against human SiHa cells up to 100 hrs by real-time cellular activity assay; assay type: functional, cell-based
How it was run: (§3)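 Impedance-based real-time cell analysis at 37 °C, 5% CO2: 100 μL of 20 000 cells/mL added over medium background, settled 20 min, dosed after 24 h; read every 2 min for 2 h, then every 15 min to end; three repeats.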

SiHa [19] = assay: Antiproliferative activity against human SiHa cells harboring NM23-H2 siRNA up to 2 uM after 24 hrs by real-time cellular activity assay; assay type: functional, cell-based
How it was run: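 SiHa cells precultured 24 h, transfected with 30 nM NM23-H2 siRNA for 6 h, dosed up to 2 μM 24 h after siRNA; growth followed by impedance-based real-time cell analysis.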

Mus musculus = assay: Toxicity in BALB/C nude mouse xenografted with human SiHa cells at 2.5 to 5 mg/kg, ip administered daily after 3 weeks; assay type: organism-based; conditions: in vivo, 504 h
How it was run: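 SiHa cells implanted in the right armpit of BALB/c nu/nu mice. At approximately 50 mm3, mice randomized (n = 8/group) to vehicle, compound 2.5 or 5.0 mg/kg, or doxorubicin 1.0 mg/kg, given ip daily for 3 weeks. Body weight and signs of pain, distress or discomfort monitored; tumors excised and weighed. Data given as mean ± SEM, t test against vehicle.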

SiHa [20] = assay: Antitumor activity against human SiHa cells xenografted in BALB/C nude mouse assessed as tumor weight at 2.5 mg/kg, ip administered daily after 3 weeks (reference value: 511.6 mg); assay type: functional
SiHa [21] = assay: Induction of apoptosis in human SiHa cells assessed as necrotic cells at 2 uM after 48 hrs by Annexin V-FITC/propidium iodide based flow cytometric analysis (reference value: 0.3%); assay type: functional
[22] = Antiproliferative activity against mouse primary mesangial cells at 4 uM up to 100 hrs by real-time cellular activity assay; assay type: cell-based; conditions: primary mesangial cell; how it was run: as §3

T1 sequence (P22392 whole entry, the tested form may be a part): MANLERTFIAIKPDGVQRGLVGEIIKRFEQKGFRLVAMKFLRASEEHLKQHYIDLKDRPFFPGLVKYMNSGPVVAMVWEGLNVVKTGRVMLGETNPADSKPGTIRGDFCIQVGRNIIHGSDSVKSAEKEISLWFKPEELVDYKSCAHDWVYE

Activity [1]: Dose-dependent effect
Activity [2]: inactive
Activity [3]: inactive
Activity [5]: Active
Compound: CN(C)CCCNc1cc2nc3n(c(=O)c2cc1F)CC/C3=C\c1ccc(OCc2ccccc2)cc1O
Activity (SiHa [4]): inactive
Activity [6]: Non-Toxic
Activity (SiHa [7]): Dose-dependent effect
Activity (SiHa [8]): Active
Activity (SiHa [9]): 12%
Activity (SiHa [10]): 21%
Activity (SiHa [11]): 27%
Activity (SiHa [12]): 22%
Activity (SiHa [13]): 6%
Activity (SiHa [14]): 1%
Activity (SiHa [15]): 0%
Activity (SiHa [16]): 8%
Activity (SiHa [17]): 64%
Activity (SiHa [18]): Dose-dependent effect
Activity (SiHa [19]): inactive
Activity (Mus musculus): Non-Toxic
Activity (SiHa [20]): 265.9 mg
Activity (SiHa [21]): 2.2%
Activity [22]: Toxic
